This is an account of results in ChEMBL document CHEMBL3259817, “N-carbamidoyl-4-((3-ethyl-2,4,4-trimethylcyclohexyl)methyl)benzamide enhances staurosporine cytotoxic effects likely inhibiting the protective action of Magmas toward cell apoptosis” (J Med Chem, 2014).

Active and inactive are the calls of the source. No cut-off for these calls is given here.

The test system of data set [1] is TT. The data set can be described thus: Induction of apoptosis in human TT cells assessed as caspase 3/7 activation at 1 to 10 uM after 72 hrs by luminescence assay. Format: functional, cell-based. An outline of the steps:
(§1)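 TT cells (2 × 10^4/well) exposed 72 h to compound, treatment renewed every 24 h; vehicle 0.1% DMSO. Caspase-Glo 3/7 reagent added at room temperature, plates shaken 30 s, incubated 1 h, luminescence (RLU) read. Mean ± SE percent RLU vs vehicle control; three independent experiments in six replicates.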

Data set [2] deals with TT. The data set can be described thus: Effect on total TIM16 protein level in human TT cells at 10 uM after 24 hrs by Western blotting analysis. Format: functional, cell-based. In outline: (§2)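 TT cells treated 24 h with 10 μM compound alone or with 50 nM staurosporine, then lysed in RIPA buffer on ice 30 min and centrifuged; protein by BCA. Lysates run on 10% SDS-PAGE, blotted to nitrocellulose, probed with rabbit anti-Tim 16 (1:1000), HRP anti-rabbit IgG (1:5000), ECL detection; stripped and reprobed for β-actin loading control.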
For orientation: A western blot detects proteins with antibodies after separation by electrophoresis.

Data set [3] concerns TT. The data set can be described thus: Effect on total TIM16 protein level in human TT cells at 10 uM after 24 hrs by Western blotting analysis in presence of staurosporine. The class given is functional, cell-based. An outline of the steps: as §2
In data set [4] the test system is TT. The data set can be described thus: Cytotoxicity against human TT cells assessed as reduction in cell viability at 1 to 10 uM after 72 hrs by ATPlite assay. Format: functional, cell-based. An outline of the steps: (§3)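 TT or MCF12A cells seeded at 2 × 10^4/well, exposed to compound for 72 h with treatment renewed every 24 h; vehicle control 0.1% DMSO. Viable cell number read by ATPlite luminescence (RLU). Results are mean ± SE percent RLU vs vehicle-treated control from three independent experiments in six replicates.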
Background: Cellular ATP, detected with luciferase, serves as a proxy for viable cell number.

The subject of data set [5] is TT. The data set can be described thus: Potentiation of staurosporine-induced apoptosis in human TT cells assessed as caspase 3/7 activation at 5 to 10 uM after 72 hrs by ATPlite assay relative to control. Format: functional, cell-based. The note with it: in the assay text read “Caspase-Glo 3/7 assay” for “ATPlite assay”. In outline: (§4)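 TT cells (2 × 10^4/well) given 5 or 10 μM compound alone or with 50 nM staurosporine, renewed every 24 h, for 72 h. Caspase 3/7 activity by Caspase-Glo 3/7: reagent added at room temperature, 30 s shake, 1 h incubation, luminescence read. Mean ± SE percent RLU vs vehicle control, three experiments in six replicates.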

Data set [6] has as its system TT. The data set can be described thus: Potentiation of staurosporine-induced apoptosis in human TT cells assessed as caspase 3/7 activation at 5 uM after 72 hrs by ATPlite assay relative to control. The class given is functional. To be noted: in the assay text read “Caspase-Glo 3/7 assay” for “ATPlite assay”. An outline of the steps: as §4
Data set [7] concerns TT. The data set can be described thus: Potentiation of staurosporine-induced apoptosis in human TT cells assessed as caspase 3/7 activation at 10 uM after 72 hrs by ATPlite assay relative to control. Format: functional. To be noted: in the assay text read “Caspase-Glo 3/7 assay” for “ATPlite assay”. An outline of the steps:
as §4

The test system of data set [8] is TT. The data set can be described thus: Potentiation of staurosporine-induced cytotoxicity against human TT cells assessed as reduction in cell viability at 5 uM after 72 hrs by ATPlite assay relative to control. Format: functional. An outline of the steps:
(§5)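 Cells seeded at 2 × 10^4/well, given 5 or 10 μM compound alone or combined with 50 nM staurosporine, treatments renewed every 24 h for 72 h; vehicle 0.1% DMSO. ATPlite luminescence (RLU) read-out, expressed as mean ± SE percent of vehicle-treated control; three independent experiments, six replicates each.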

Data set [9] deals with TT. The data set can be described thus: Potentiation of staurosporine-induced cytotoxicity against human TT cells assessed as reduction in cell viability at 10 uM after 72 hrs by ATPlite assay relative to control. The class given is functional. An outline of the steps:
as §5

A short description of data set [10]: Cytotoxicity against human MCF12A cells assessed as reduction in cell viability at 5 to 10 uM after 72 hrs by ATPlite assay. The class given is cell-based. The note with it: mcf-12a. In outline: as §3
A short description of data set [11]: Potentiation of staurosporine-induced cytotoxicity against human MCF12A cells assessed as reduction in cell viability at 5 to 10 uM after 72 hrs by ATPlite assay. The class given is cell-based. To be noted: mcf-12a. An outline of the steps: as §5
In data set [12] the test system is TT. The data set can be described thus: Induction of apoptosis in human TT cells assessed as decrease in mitochondrial membrane potential at 10 uM by JC-1 staining-based fluorescence microscopic analysis. Format: functional, cell-based. In outline: (§6)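 TT cells treated with 5 or 10 μM compound, 50 nM staurosporine, or the combination. Mitochondrial membrane potential assessed with JC-1 dye, 30 min at 37 °C, by fluorescence microscopy; red aggregate fluorescence indicates retained potential, green monomer fluorescence a fall in potential.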

Data set [13] concerns TT. The data set can be described thus: Potentiation of staurosporine-induced apoptosis in human TT cells assessed as decrease in mitochondrial membrane potential at 10 uM by JC-1 staining-based fluorescence microscopic analysis. The class given is functional, cell-based. In outline:
as §6

Data set [14] concerns TT. The data set can be described thus: Induction of apoptosis in human TT cells assessed as caspase 3/7 activation at 10 uM after 72 hrs by luminescence assay relative to control. Format: functional. In outline:
as §1

The test system of data set [15] is TT. The data set can be described thus: Cytotoxicity against human TT cells assessed as reduction in cell viability at 10 uM after 72 hrs by ATPlite assay relative to control. Format: functional. In outline: as §3
For data set [16], the system named is TT. The data set can be described thus: Cytotoxicity against human TT cells assessed as reduction in cell viability at 5 uM after 72 hrs by ATPlite assay. The class given is functional, cell-based. In outline: as §3
The test system of data set [17] is TT. The data set can be described thus: Potentiation of staurosporine-induced cytotoxicity against human TT cells assessed as reduction in cell viability at 5 to 10 uM after 72 hrs by ATPlite assay. Format: functional, cell-based. An outline of the steps:
as §5

Data set [18] concerns TT. The data set can be described thus: Induction of apoptosis in human TT cells assessed as caspase 3/7 activation at 5 uM after 72 hrs by luminescence assay. Format: functional, cell-based. In outline: as §1

With `CCC1=C(C)/C(=C/c2ccc(C(N)=O)cc2)CCC1(C)C`, the outcome in [1], in data set [2], in data set [3], in data set [4] and in data set [5] was inactive.
Turning to `CCC1=C(C)/C(=C/c2ccc(C(=O)NC(N)=O)cc2)CCC1(C)C`, the result in data set [1], in data set [2], in data set [3], in data set [4] and in data set [5] was inactive.
Take `CCC1=C(C)/C(=C/c2ccc(C(=O)O)cc2)CCC1(C)C`: the result in data set [1], in [2], in [3], in [4] and in data set [5] was inactive.
Take `CCC1C(C)C(Cc2ccc(C(=O)NC(=N)N)cc2)CCC1(C)C` (stereo not drawn): the result in [1], in data set [2], in data set [3] and in data set [4] was inactive. For the same compound, the Activity in data set [6] is 140%; in [7], 330%; in [8] it was 12%; in [9], 20%; in data set [10] it was “Non-toxic”; in data set [11], “Non-toxic”. Further, the result in [12] and in [13] was Active.
`CCC1=C(C)/C(=C/c2ccc(C(=O)NC(=N)N)cc2)CCC1(C)C`: the Activity came to 300% in data set [14], 70% in data set [15], 40% in data set [6] and 400% in data set [7]. Further, the outcome in data set [2], in data set [3], in data set [16], in data set [18] and in [12] was inactive. Moreover, the result in [17] and in data set [13] was Active.
